Measured values as given in ChEMBL document CHEMBL2176998, “Regulation of the Escherichia coli AtoSC two component system by synthetic biologically active 5;7;8-trimethyl-1;4-benzoxazine analogues” (Bioorg Med Chem, 2011).
Calls of active or inactive are those of the source. The calls are words filed in the database; no cut-off is given here.

Tests used:
[1] = system: Nucleic Acid; experiment: Activation of atoDAEB promoter activity in Escherichia coli K-12 BW25113 harboring plasmid containing atoA-lacz at 0.1 to 2.5 mM by beta-galactosidase reporter assay in presence of 2.5 mM acetoacetate; assay type: nucleic-acid assay
Procedure, shortened: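 BW25113/pCPG5 (atoA-lacZ) grown in modified M9 mineral medium with no acetoacetate or with 2.5 or 10 mM acetoacetate. Compound was added at 0.1, 0.5, 1.0 or 2.5 mM after 1:15 dilution of overnight cultures. Cells were grown to OD600 0.4–0.7, washed twice in M9 and assayed for β-galactosidase.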

[2] = Stimulation of recombinant purified His6-tagged cytosolic AtoS oligomers assessed as reduction in dimeric form at 1 mM using glutaraldehyde by SDS-PAGE analysis
Procedure, shortened: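 It was then cross-linked 30 min at 25 °C with 0.1% glutaraldehyde. The reaction was stopped with 2× SDS loading buffer and boiling, run on 8.5% SDS–PAGE and immunoblotted with anti-His (1:500).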

[3] = Induction of purified His6-tagged cytosolic AtoS kinase activity preincubated at 1 mM for 15 mins before […] addition after 30 mins by autoradiography
Procedure, shortened: (§1)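 Purified His6-tagged cytoAtoS (7 µM) was preincubated 15 min at room temperature with compound at 1 mM final in 50 mM Tris-HCl pH 7.6, 10 mM MgCl2, 100 mM KCl, 1 mM DTT, 10 mM NaF. Reactions were stopped with SDS loading buffer, resolved on 12% SDS–PAGE and autoradiographed.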

[4] = Induction of purified His6-tagged cytosolic AtoS autophosphorylation preincubated at 1 mM for 15 mins before […] addition after 30 mins by autoradiography; procedure, shortened: as §1
[5] = system: Escherichia coli; experiment: Reduction in AtoS protein level in Escherichia coli K-12 BW25113 grown to OD600 0.5 to 0.6 at 2.5 mM by immunoblot method; assay type: functional, organism-based
Procedure, shortened: (§2)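 BW25113 carrying pUC-Az (atoS, atoC) grown in supplemented M9 with compound at 1.0 or 2.5 mM, added at the start of growth. Cultures were harvested at OD600 0.5–0.6. Whole-cell extracts in SDS loading buffer (15 µL) were boiled and run on SDS–PAGE, then immunoblotted with affinity-purified rabbit polyclonal anti-AtoC or anti-AtoS. BW28878, lacking AtoS/AtoC, was the negative control.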

[6] = system: Escherichia coli; experiment: Increase in AtoC protein level in Escherichia coli K-12 BW25113 grown to OD600 0.5 to 0.6 at 1 to 2.5 mM by immunoblot method; assay type: functional, organism-based; procedure, shortened: as §2
[7] = system: Nucleic Acid; experiment: Effect on atoDAEB promoter activity in Escherichia coli K-12 BW25113 at 1 to 2.5 mM by beta-galactosidase reporter assay; assay type: nucleic-acid assay
Procedure, shortened: (§3)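 BW25113 carrying pCPG4 (atoS-lacZ) or pCPG5 (atoA-lacZ), in supplemented M9 at 37 °C. Overnight cultures were diluted 1:15 into medium with compound at 1.0 or 2.5 mM and grown to OD600 0.4–0.7. Cells were harvested, washed twice in M9 and assayed for β-galactosidase. The pMLB1034 strain served as negative control.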

[8] = system: Escherichia coli; experiment: Induction of atoC transcription in Escherichia coli K-12 BW25113 by beta-galactosidase reporter assay; assay type: functional, organism-based
Procedure, shortened: (§4)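 BW25113 carrying pCPG6 (atoC-lacZ) grown at 37 °C with vigorous shaking in supplemented M9 minimal medium with ampicillin 100 µg/mL. Overnight cultures were diluted 1:15 into medium containing compound at 1 mM, or at 0, 0.25, 0.5, 1.0, 2.5 and 5 mM. Cells were grown to OD600 0.4–0.7, then harvested, washed twice in M9, and assayed for β-galactosidase. The pMLB1034 vector strain served as negative control. Two independent experiments, two clones each.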

[9] = system: Escherichia coli; experiment: Repression of atoDAEB transcription in Escherichia coli K-12 BW25113 at 1 mM by beta-galactosidase reporter assay; assay type: functional, organism-based
Procedure, shortened: (§5)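 BW25113 carrying pCPG5 (atoA-lacZ, atoDAEB promoter) grown at 37 °C in supplemented M9 minimal medium with 1 mM compound. Overnight cultures were diluted 1:15 and grown to OD600 0.4–0.7. Cells were washed twice in M9, then β-galactosidase activity was read. Plasmid pMLB1034 served as negative control.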

[10] = system: Escherichia coli; experiment: Induction of atoC transcription in Escherichia coli K-12 BW25113 at 1 mM by beta-galactosidase reporter assay; assay type: functional, organism-based; procedure, shortened: as §4
[11] = system: Escherichia coli; experiment: Increase in DnaK protein level in Escherichia coli K-12 BW25113 by Western blot method; assay type: functional, organism-based
[12] = system: Escherichia coli; experiment: Reduction in AtoS protein level in Escherichia coli K-12 BW25113 at 1 to 5 mM by immunoblot method; assay type: functional, organism-based
Procedure, shortened: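 BW25113/pUC-Az grown in supplemented M9 with various compound concentrations. Half of each dose was added at OD600 0.2 and half at 0.4, and growth continued to OD600 0.9. Total extracts (15 µL) were run on 10% SDS–PAGE and immunostained with anti-AtoC (1:500) or anti-AtoS (1:1000). BW28878 was the negative control.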

[13] = system: Escherichia coli; experiment: Effect on AtoS protein level in Escherichia coli K-12 BW25113 grown to OD600 0.5 to 0.6 at 1 mM by immunoblot method; assay type: functional, organism-based; procedure, shortened: as §2
[14] = system: Escherichia coli; experiment: Effect on HSP60 protein level in Escherichia coli K-12 BW25113 harboring plasmid containing atoC-lacZ at 0.25 to 5 mM by Western blot method; assay type: functional, organism-based
[15] = system: Nucleic Acid; experiment: Activation of atoC promoter in Escherichia coli K-12 BW25113 by beta-galactosidase reporter assay; assay type: nucleic-acid assay; procedure, shortened: as §4
[16] = system: Nucleic Acid; experiment: Effect on atoS promoter activity in Escherichia coli K-12 BW25113 at 1 to 2.5 mM by beta-galactosidase reporter assay; assay type: nucleic-acid assay; procedure, shortened: as §3
[17] = system: Escherichia coli; experiment: Reduction in AtoC protein level in Escherichia coli K-12 BW25113 harboring pUC-Az plasmid at 5 mM by immunoblot method
[18] = system: Nucleic Acid; experiment: Activation of atoDAEB promoter activity in Escherichia coli K-12 BW25113 harboring plasmid containing atoA-lacz by beta-galactosidase reporter assay in presence of 2.5 mM acetoacetate
[19] = system: Escherichia coli; experiment: Induction of atoDAEB transcription in Escherichia coli K-12 BW25113 at 1 mM by beta-galactosidase reporter assay; assay type: functional, organism-based; procedure, shortened: as §5
[20] = system: Escherichia coli; experiment: Repression of atoC transcription in Escherichia coli K-12 BW25113 at 1 mM by beta-galactosidase reporter assay; assay type: functional, organism-based; procedure, shortened: as §4

| Structure (SMILES) | Activity [4] | Activity [9] | Activity [10] | Activity [19] | further results |
| --- | --- | --- | --- | --- | --- |
| COc1ccc(C2CNc3c(C)cc(C)c(C)c3O2)cc1 (stereo unspecified) | inactive | – | Active | Active | – |
| COc1ccc(-c2c(C)c(C)c3c(c2C)NCCO3)cc1 | – | – | Active | inactive | – |
| Cc1c(C)c2c(c(C)c1Br)NCCO2 | inactive | Active | inactive | inactive | – |

Now from value to compound, other results behind:

| Activity [4] | Structure (SMILES) | Activity [9] | Activity [10] | Activity [19] | further results |
| --- | --- | --- | --- | --- | --- |
| Active | Cc1cc(C)c2c(c1C)OCCN2 | Active | Active | – | Activity [1]: Active; Activity [2]: Active; Activity [3]: Active; Activity [5]: Active; Activity [6]: Active; Activity [7]: inactive; Activity [8]: Dose-dependent effect; Activity [11]: Dose-dependent effect; Activity [12]: Active; Activity [13]: inactive; Activity [14]: inactive; Activity [15]: Dose-dependent effect; Activity [16]: inactive; Activity [17]: Active; Activity [18]: Active |
| inactive | Cc1c(C)c2c(c(C)c1Cl)NCCO2 | Active | – | – | Activity [20]: Active |
| inactive | Cc1c(C)c2c(c(C)c1Cl)NCC(c1ccccc1)O2 (stereo unspecified) | – | Active | Active | – |
| inactive | COc1ccc(C2COc3c(C)c(C)cc(C)c3N2)cc1 (stereo unspecified) | – | – | Active | Activity [20]: Active |
